The record followed here is ChEMBL document CHEMBL4028892, “Discovery of a 1-Methyl-3,4-dihydronaphthalene-Based Sphingosine-1-Phosphate (S1P) Receptor Agonist Ceralifimod (ONO-4641). A S1P1 and S1P5 Selective Agonist for the Treatment of Autoimmune Diseases” (J Med Chem, 2017).

Molecules are shown by their SMILES.

The species named for one data set is Homo sapiens. Briefly: Selectivity ratio of EC50 for human S1P3 receptor to EC50 for human S1P1 receptor. In a few lines:
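Fura2 Ca2+ assay in CHO-K1 cells stably expressing human S1P1 or S1P3. Cells were loaded with 5 μM Fura2-AM in Ham's F12 (10% FBS, 20 mM HEPES pH 7.4, 2.5 mM probenecid) for 60 min at 37 °C, then washed. After a 30 s baseline, compound was added (0.1 nM–30 μM final, DMSO), then 100 nM S1P 5 min later. Ratio read every 3 s (ex 340/380, em 500 nm). Increase ratio (%) = B/A×100 against the DMSO-well S1P peak; EC50 taken from the concentration series; mean of ≥2 data points.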

Data set [1] is described as follows: Plasma concentration in unrestrained conscious cynomolgus monkey at 100 mg/kg, po measured at 24 hrs. Type of data set: ADME, organism-based, Macaca fascicularis. The method in brief: (§1)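 Single oral dose of 1, 10 or 100 mg/kg to unrestrained conscious monkeys. Heart rate was followed from 4 to 24 h after dosing and its decrease expressed against the pretreatment value. Plasma concentration was sampled at 4 and 24 h.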

Data set [2] has as its target Sphingosine 1-phosphate receptor 1 (Rattus norvegicus, UniProt P48303). Briefly: Agonist activity at rat S1P1 receptor assessed as inhibition of forskolin-stimulated cAMP accumulation after 30 mins by ELISA. Type of data set: functional.
Data set [3] in a line: Cmax in cynomolgus monkey at 0.1 mg/kg, po by LC-MS/MS analysis. The format is ADME, organism-based, Macaca fascicularis. More on the design: dose 0.1 mg/kg, route oral. The conditions noted are these: in vivo. In a few lines:
(§2)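 Single intravenous or oral dose of 0.1 mg/kg to male Crl:CD(SD) rats and to monkeys. Values are means of three animals with SD.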

Data set [4] in a line: AUC (infinity) in cynomolgus monkey at 0.1 mg/kg, iv by LC-MS/MS analysis. Type of data set: ADME, organism-based, Macaca fascicularis. The conditions noted are these: in vivo. More on the design: dose 0.1 mg/kg, time infinity, route intravenous. In a few lines:
as §2

In another data set the test system is Cynomolgus monkey. The data set can be described thus: Toxicity in unrestrained conscious cynomolgus monkey assessed as decrease in heart rate at 100 mg/kg, po administered as single dose measured after 4 to 24 hrs. The conditions noted are these: in vivo. The format is organism-based, Macaca fascicularis. The method in brief: as §1
Data set [5] can be described thus: Plasma concentration in unrestrained conscious cynomolgus monkey at 10 mg/kg, po measured at 4 hrs. Type of data set: ADME, organism-based, Macaca fascicularis. In a few lines: as §1
Data set [6] can be described thus: Oral bioavailability in cynomolgus monkey at 0.1 mg/kg by LC-MS/MS analysis. Type of data set: ADME, organism-based, Macaca fascicularis. The conditions noted are these: in vivo. In a few lines:
as §2

Data set [7] concerns the target Sphingosine 1-phosphate receptor 1 (Homo sapiens, UniProt P21453). Briefly: Displacement of [33P]-S1P from human S1P1 receptor expressed in CHO-K1 cells after 60 mins by scintillation counting method. The format is cell-based.
A short description of data set [8]: Cmax in Crl:CD(SD) rat at 0.1 mg/kg, po by LC-MS/MS analysis. The arrangement: dose 0.1 mg/kg, route oral. The format is ADME, organism-based. The conditions noted are these: in vivo. The method in brief: as §2

Chain of Sphingosine 1-phosphate receptor 1 (Rattus norvegicus, UniProt P48303) (P48303 whole entry): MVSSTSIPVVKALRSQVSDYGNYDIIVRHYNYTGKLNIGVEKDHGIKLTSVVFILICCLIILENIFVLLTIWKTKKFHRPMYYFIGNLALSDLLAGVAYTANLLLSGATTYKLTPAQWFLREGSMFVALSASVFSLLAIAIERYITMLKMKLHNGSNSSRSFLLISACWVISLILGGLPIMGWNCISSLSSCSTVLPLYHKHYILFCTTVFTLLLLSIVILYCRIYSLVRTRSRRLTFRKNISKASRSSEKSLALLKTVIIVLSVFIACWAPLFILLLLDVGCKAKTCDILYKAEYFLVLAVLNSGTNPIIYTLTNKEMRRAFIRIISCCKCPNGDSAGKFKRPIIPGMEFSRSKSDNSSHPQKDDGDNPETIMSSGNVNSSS
Chain of Sphingosine 1-phosphate receptor 1 (Homo sapiens, UniProt P21453) (P21453 whole entry): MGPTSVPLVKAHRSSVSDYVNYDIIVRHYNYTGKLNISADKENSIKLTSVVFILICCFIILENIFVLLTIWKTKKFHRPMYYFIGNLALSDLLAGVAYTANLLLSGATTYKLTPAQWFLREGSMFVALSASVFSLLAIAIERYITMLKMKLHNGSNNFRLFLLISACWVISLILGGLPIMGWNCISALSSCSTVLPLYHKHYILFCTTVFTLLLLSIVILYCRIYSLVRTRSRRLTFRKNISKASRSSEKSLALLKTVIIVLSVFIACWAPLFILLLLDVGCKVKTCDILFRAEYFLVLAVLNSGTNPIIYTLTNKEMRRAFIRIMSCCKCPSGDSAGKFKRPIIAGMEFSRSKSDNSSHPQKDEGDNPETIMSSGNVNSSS

Take `CCCc1ccc(COc2ccc3c(c2)CCC(CN2CC(C(=O)O)C2)=C3C)c(OC)c1`: the Ratio EC50 in the data set filed under Homo sapiens was over 30000. Besides, in data set [1], the concentration at 24 h is 11100 ng/mL. Also, in data set [2], the EC50 turned out to be 28.6 pM. Moreover, the Cmax is 28.4 ng/mL in data set [3] and 7.47 ng/mL in [8]. Besides, in data set [4], the AUC(0-inf) is 1640 ng·h/mL. Also, the Activity result in the data set on Cynomolgus monkey was “Toxic”. The compound further displayed a concentration at 4 h in data set [5] of 3570 ng/mL. The bioavailability in data set [6] turned out to be 66.5%. Moreover, the Ki in data set [7] turned out to be 626 pM.
